Reference: ChEMBL document CHEMBL1122582, “Pyridonecarboxylic acids as antibacterial agents. 2. Synthesis and structure-activity relationships of 1,6,7-trisubstituted 1,4-dihydro-4-oxo-1,8-naphthyridine-3-carboxylic acids, including enoxacin, a new antibacterial agent” (J Med Chem, 1984)
In brackets after ≈: the same amount, converted by molar mass.

Key:
Type in all cases: functional
Escherichia coli = assay: Antibacterial activity against Escherichia coli NIHJ JC-2
Method in brief: (§1)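 Twofold agar dilution on Mueller-Hinton agar (pH 7.4). Inocula of approximately 10⁶ colony-forming units; growth read after 20-h incubation at 37 °C. MIC is given in micrograms per milliliter.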

Staphylococcus aureus = assay: Antibacterial activity against Staphylococcus aureus 209PJC-1; method in brief: as §1
Pseudomonas aeruginosa = assay: Antibacterial activity against Pseudomonas aeruginosa Tsuchijima; method in brief: as §1

Row | Structure (SMILES) | MIC (Escherichia coli) [µg/mL] | MIC (Staphylococcus aureus) [µg/mL] | MIC (Pseudomonas aeruginosa) [µg/mL]
1 | CCN1CCN(c2nc3c(cc2F)c(=O)c(C(=O)O)cn3CC)CC1 | 0.78 (≈ 2.24 µM) | 0.78 (≈ 2.24 µM) | 3.13 (≈ 8.98 µM)
2 | CCn1cc(C(=O)O)c(=O)c2cc(F)c(N3CCSCC3)nc21 | 3.13 (≈ 9.28 µM) | 1.56 (≈ 4.62 µM) | 12.5 (≈ 37.1 µM)
3 | CCCCN1CCN(c2nc3c(cc2F)c(=O)c(C(=O)O)cn3CC)CC1 | 3.13 (≈ 8.31 µM) | 3.13 (≈ 8.31 µM) | 25 (≈ 66.4 µM)
4 | CCC(C)N1CCN(c2nc3c(cc2F)c(=O)c(C(=O)O)cn3CC)CC1 (configuration not stated) | 3.13 (≈ 8.31 µM) | 1.56 (≈ 4.14 µM) | 25 (≈ 66.4 µM)
5 | CCn1cc(C(=O)O)c(=O)c2cc(F)c(N3CCOCC3)nc21 | 3.13 (≈ 9.74 µM) | 1.56 (≈ 4.86 µM) | 6.25 (≈ 19.5 µM)
6 | CCn1cc(C(=O)O)c(=O)c2cc([N+](=O)[O-])c(N3CCNCC3)nc21 | 6.25 (≈ 18 µM) | 6.25 (≈ 18 µM) | 25 (≈ 72 µM)
7 | CCn1cc(C(=O)O)c(=O)c2cc(F)c(N3CCNC(=O)C3)nc21 | 0.78 (≈ 2.33 µM) | 6.25 (≈ 18.7 µM) | 12.5 (≈ 37.4 µM)
8 | CCn1cc(C(=O)O)c(=O)c2cc(C#N)c(N3CCN(C)CC3)nc21 | 1.56 (≈ 4.57 µM) | 12.5 (≈ 36.6 µM) | 12.5 (≈ 36.6 µM)
9 | CCn1cc(C(=O)O)c(=O)c2ccc(N3CCCC3)nc21 | 25 (≈ 87 µM) | 12.5 (≈ 43.5 µM) | > 100
10 | CCn1cc(C(=O)O)c(=O)c2cc(F)c(NCCN)nc21 | 6.25 (≈ 21.2 µM) | 25 (≈ 85 µM) | 50 (≈ 170 µM)
11 | CCn1cc(C(=O)O)c(=O)c2cc(F)c(N)nc21 | 1.56 (≈ 6.21 µM) | > 100 | 50 (≈ 199 µM)
12 | O=C(O)c1cn(CCF)c2nc(N3CCNCC3)c(F)cc2c1=O | 0.2 (≈ 0.591 µM) | 0.39 (≈ 1.15 µM) | 0.78 (≈ 2.31 µM)
13 | CCn1cc(C(=O)O)c(=O)c2cc(F)c(N3CCN(c4ccccc4)CC3)nc21 | 12.5 (≈ 31.5 µM) | 6.25 (≈ 15.8 µM) | > 100

Results, then the compound that gave them:

Row | MIC (Escherichia coli) [µg/mL] | MIC (Staphylococcus aureus) [µg/mL] | MIC (Pseudomonas aeruginosa) [µg/mL] | Structure (SMILES)
14 | 6.25 (≈ 18.7 µM) | 3.13 (≈ 9.39 µM) | 50 (≈ 150 µM) | CCn1cc(C(=O)O)c(=O)c2cc(F)c(N3CCCCCC3)nc21
15 | 25 (≈ 72 µM) | 12.5 (≈ 36 µM) | > 100 | CCn1cc(C(=O)O)c(=O)c2cc(F)c(N3CCCCCCC3)nc21
16 | > 100 | > 100 | > 100 | CCn1cc(C(=O)O)c(=O)c2cc(N)c(N3CCCC3)nc21
17 | 1.56 (≈ 5.11 µM) | 0.39 (≈ 1.28 µM) | 3.13 (≈ 10.3 µM) | CCn1cc(C(=O)O)c(=O)c2cc(F)c(N3CCCC3)nc21
18 | > 100 | 12.5 (≈ 38.8 µM) | > 100 | CCn1cc(C(=O)O)c(=O)c2cc(Cl)c(N3CCCC3)nc21
19 | 0.2 (≈ 0.624 µM) | 0.78 (≈ 2.44 µM) | 0.78 (≈ 2.44 µM) | CCn1cc(C(=O)O)c(=O)c2cc(F)c(N3CCNCC3)nc21 [ENOXACIN]
